Measured values gathered from unrelated publications.
MAOB: Amine oxidase [flavin-containing] B (MAOB, Homo sapiens, UniProt P27338)
ADRB1: Beta-1 adrenergic receptor (ADRB1, Homo sapiens, UniProt P08588)

Compound	target	effect on	action	method	setting	IC50 [µM]
COc1cccc(CO)c1	MAOB	enzyme activity	inhibitor	fluorescence	–	> 10
C#CCNc1nc(NCCCC2CCN(Cc3ccccc3)CC2)c(C#N)c(-c2ccccc2)c1C#N	MAOB	enzyme activity	inhibitor	fluorescence	with preincubation	> 100
CSCC[C@@H]1NC(=O)[C@H](Cc2c[nH]c3ccccc23)NC(=O)[C@H](CCCCN)NC(=O)[C@@H](NC(=O)[C@H](C)N)CSSC[C@@H](C(=O)NCC(=O)NCC(=O)NCC(N)=O)NC(=O)[C@H](Cc2ccc(O)cc2)NC(=O)CNC(=O)[C@H](CCC(=O)O)NC(=O)[C@H](CCC(=O)O)NC1=O	Lysine-specific demethylase 4C (KDM4C, Homo sapiens, UniProt Q9H3R0)	enzyme activity	inhibitor	TR-FRET	–	~520
COc1ncccc1-c1cnn2ccc(N3CCN(C(=O)OC(C)C)CC3)nc12	MAOB	enzyme activity	inhibitor	–	–	> 30
C#CCN(C)c1nc(NCCCC2CCN(Cc3ccccc3)CC2)c(C#N)cc1C#N	MAOB	enzyme activity	inhibitor	fluorescence	with preincubation	6.11
C[C@H](N)Cn1ncc2ccc3c(c21)CCCO3	ADRB1	ligand displacement	–	radioligand	–	5
C#CCNc1nc(NCCCC2CCN(Cc3ccccc3)CC2)c(C#N)cc1C#N	MAOB	enzyme activity	inhibitor	fluorescence	with preincubation	> 100
[Ba+2].[Cl-].[Cl-]	Inward rectifier potassium channel 2 (KCNJ2, Homo sapiens, UniProt P63252)	ion current	inhibitor	–	–	8.2
CCOc1ccccc1OCCN[C@H](C)Cc1ccc(OC)c(S(N)(=O)=O)c1	ADRB1	ligand displacement	–	radioligand	–	2.5
O=[N+]([O-])c1cc(Cl)c(O)c(Cl)c1	Sulfotransferase 1A1 (SULT1A1, Homo sapiens, UniProt P50225, R213H)	enzyme activity	inhibitor	–	–	0.7
CC(C)(C)c1ccc(NC(=O)c2ncn(CC(=O)NCc3ccc4c(c3)OCO4)n2)cc1	Histone-lysine N-methyltransferase SUV39H2 (SUV39H2, Homo sapiens, UniProt Q9H5I1)	enzyme activity	inhibitor	–	–	> 250
C#CCN(C)c1nc(NCCCCC2CCN(Cc3ccccc3)CC2)c(C#N)c(-c2ccccc2)c1C#N	MAOB	enzyme activity	inhibitor	fluorescence	with preincubation	> 100
O=c1c2ccccc2[nH]c(=S)n1-c1ccccc1	Serine protease 1 (PRSS1, Bos taurus, UniProt P00760)	enzyme activity	inhibitor	–	–	84.5
